Assay results reported in ChEMBL document CHEMBL2057119, “Small molecules that protect against β-amyloid-induced cytotoxicity by inhibiting aggregation of β-amyloid” (Bioorg Med Chem, 2012).
Calls of active or inactive are those of the source. The calls are words filed in the database; no cut-off is given here.

Columns and labels:
Mus musculus [1] = assay: Antialzheimer activity in ICR mouse assessed as reduction in amyloid beta (1 to 42)-induced spontaneous memory loss at 100 mg/kg, po measured after 2 days by object recognition task relative to control; format: functional; design: scale not given: the % may be the effect or the level left
In short: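 Male ICR mice received ICV pre-aggregated Aβ(1–42) at 10 nM (50 µL, 2.4 mm depth at bregma), then compound at 100 mg/kg po once daily. Object recognition ran on days 2–3. Exploration was counted as the nose directed at an object within 2 cm and/or touching it, and objects were cleaned to avoid olfactory cues. Preference index = exploration time for new object / total exploration time. n = 10, mean ± SEM.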

Mus musculus [2] = assay: Antialzheimer activity in ICR mouse assessed as reduction in amyloid beta (1 to 42)-induced spontaneous memory loss at 100 mg/kg, po measured after 2 days by Y-maze test; format: functional; design: scale not given: the % may be the effect or the level left
In short: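 Aβ(1–42) at 10 nM in PBS (from a 250 µM DMSO stock) was aggregated at 37 °C for 6 days, then injected ICV (50 µL, 2.4 mm depth at bregma) into male ICR mice. Compound was given at 100 mg/kg po once daily, and the Y-maze test was on day 2. Each mouse explored a three-arm maze freely for 8 min. An entry counted when all four limbs were in an arm; spontaneous alternation was scored as three consecutive different-arm entries. n = 10, mean ± SEM.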

[3] = target: T1, Amyloid-beta precursor protein (Homo sapiens, UniProt P05067); assay: Inhibition of amyloid beta (25 to 35)-induced cell death in mouse HT22 cells at 10 uM after 18 hrs by MTT assay; format: cell-based; conditions: HT-22, values are per cent of control
T1 sequence (P05067 whole entry): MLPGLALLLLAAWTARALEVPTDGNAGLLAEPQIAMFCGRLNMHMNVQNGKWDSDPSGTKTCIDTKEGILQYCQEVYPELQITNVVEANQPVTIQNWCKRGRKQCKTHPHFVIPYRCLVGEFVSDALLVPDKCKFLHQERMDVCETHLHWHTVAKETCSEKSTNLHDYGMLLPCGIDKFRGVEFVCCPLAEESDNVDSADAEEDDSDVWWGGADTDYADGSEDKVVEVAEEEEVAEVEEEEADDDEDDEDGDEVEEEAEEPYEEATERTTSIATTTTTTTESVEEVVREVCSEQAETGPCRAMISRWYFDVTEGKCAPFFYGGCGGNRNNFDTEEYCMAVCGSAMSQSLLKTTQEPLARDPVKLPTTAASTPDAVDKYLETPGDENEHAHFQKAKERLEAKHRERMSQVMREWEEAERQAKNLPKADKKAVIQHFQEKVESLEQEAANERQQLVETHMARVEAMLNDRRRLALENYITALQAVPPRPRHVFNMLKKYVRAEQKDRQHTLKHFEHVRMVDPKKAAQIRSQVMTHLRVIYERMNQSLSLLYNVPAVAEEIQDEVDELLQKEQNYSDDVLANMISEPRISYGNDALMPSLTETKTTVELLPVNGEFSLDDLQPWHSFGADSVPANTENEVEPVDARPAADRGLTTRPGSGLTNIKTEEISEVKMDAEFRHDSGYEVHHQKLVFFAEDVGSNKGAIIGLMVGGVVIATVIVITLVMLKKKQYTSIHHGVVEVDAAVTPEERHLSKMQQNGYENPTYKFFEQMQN
In short: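 HT22 cells were plated at 5×10^3 cells/well, serum-starved in plain DMEM for 1 h, and pretreated with compound for 1 h. Aβ(25–35) was prepared as a 10 mM DMSO stock, diluted 10-fold in PBS, and aggregated for 1 h at room temperature. It was then added at a final 25 µM, and cells were incubated for 18 h. Viability was measured by MTT (4 h), then solubilization in DMF/SDS and absorbance at 570/630 nm.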

[4] = target: T1, Amyloid-beta precursor protein; assay: Inhibition of amyloid beta (1 to 42) fibril formation after 1 hr by ThT spectrofluorometric analysis
In short: (§1)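 ThT diluted to 5 µM in 50 mM glycine buffer was then added. After 10 s of shaking, fluorescence was read at excitation 450 nm and emission 480 nm, as a measure of fibril formation.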

Mus musculus [5] = assay: Antialzheimer activity in ICR mouse assessed as increase in amyloid beta (1 to 42)-induced step-through latency at 100 mg/kg, po measured after 3 days by passive avoidance test; format: functional
In short: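 Male ICR mice got 50 µL of pre-aggregated Aβ(1–42) by ICV injection at 2.4 mm depth at bregma. The peptide was a 250 µM DMSO stock diluted in PBS to 10 nM and aggregated at 37 °C for 4 days. Oral compound was given at 100 mg/kg once daily, with testing on days 3–4. Training used a 0.25 mA, 3 s shock; step-through latency into the dark compartment was measured 24 h later. n = 10, mean ± SEM, t-test.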

Mus musculus [6] = assay: Antialzheimer activity in amyloid beta (1 to 42)-challenged ICR mouse assessed as decrease in escape latency at 100 mg/kg, po measured after 7 days by water maze test; format: functional, organism-based; design: dose 100 mg/kg
In short: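 Male ICR mice were injected ICV with 50 µL of pre-aggregated Aβ(1–42) at 10 nM. Compound was then supplied for 7 days in pellet feed, each pellet containing 3 mg. Water maze training ran on days 3–7, and escape latency was recorded across training sessions. n = 10, mean ± SEM.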

[7] = target: T1, Amyloid-beta precursor protein; assay: Inhibition of amyloid beta (1 to 42) fibril formation at 10 uM after 1 hr by ThT spectrofluorometric analysis; in short: as §1
[8] = Cytotoxicity against mouse HT22 cells assessed as viability at 10 uM after 18 hrs by MTT assay; format: cell-based, HT-22; conditions: read-out: Activity
In short: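 HT22 murine hippocampal cells were grown in DMEM with 10% FBS at 37 °C, 5% CO2, and plated at 5×10^3 cells/well. They were switched to plain DMEM and serum-starved for 1 h before exposure to compound at 10 µM for 18 h. MTT solution (5 mg/mL) was added for 4 h at 37 °C. Cells were solubilized in 50% DMF/10% SDS (pH 4.7) for 18 h, absorbance was read at 570/630 nm, and % cytotoxicity was calculated.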

[9] = target: T1, Amyloid-beta precursor protein; assay: Inhibition of amyloid beta (1 to 42) aggregation at 2 uM after 2 hrs by SDS-PAGE and PICUP technique
In short: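 Aβ(1–42) was monomerized in HFIP (0.5 mM), dried, and redissolved in DMSO. It was incubated at 25 µM final in PBS (pH 7.3) with compound at 2 µM final for 2 h at 37 °C. Samples were photo-cross-linked (PICUP) with ammonium persulfate and Ru(bpy)3Cl2 using three 1 s irradiations, quenched, and boiled. Products were resolved on a 10–20% tris-tricine gel and silver-stained.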

[10] = target: T1, Amyloid-beta precursor protein; assay: Viability of cells treated with amyloid beta (25 to 35) in mouse HT22 cells at 25 uM after 18 hrs by MTT assay; conditions: HT-22

| Molecule | inhibition [7] [%] | viability at 18 h, 10 µM [8] [%] | further results |
| --- | --- | --- | --- |
| CN(C)c1ccc(/C=C/c2cc(/C=C/c3ccc(N(C)C)c(O)c3)ncn2)cc1O | 93.7 | 133 | Activity (Mus musculus [1]): 7%; Activity (Mus musculus [2]): 67%; viability, % of control [3]: 76.6%; IC50 [4]: 3.4 µM; Time (Mus musculus [5]): 118 s; Activity (Mus musculus [6]): Active; inhibition [9]: Active |
| CSc1nc(/C=C/c2ccc(O)c(N(C)C)c2)cc(/C=C/c2ccc(O)c(N(C)C)c2)n1 | 78.6 | 77.3 | – |
| COc1cc(/C=C/c2cccc(/C=C/c3ccc(O)c(OC)c3)c2)ccc1O | 71.5 | 74.8 | – |
| CSc1nc(/C=C/c2ccc(O)cc2)cc(/C=C/c2ccc(O)cc2)n1 | 67.4 | 65.3 | – |
| Oc1ccc(/C=C/c2cc(O)cc(/C=C/c3ccc(O)cc3)c2)cc1 | 80.7 | 37.4 | IC50 [4]: 1.6 µM |
| Oc1cc(/C=C/c2ccccc2)cc(/C=C/c2ccccc2)c1 | 19.8 | – | – |
| COc1nc(/C=C/c2ccc(O)cc2)cc(/C=C/c2ccc(O)cc2)n1 | 67.4 | 101 | – |
| CSc1nc(/C=C/c2ccccc2)cc(/C=C/c2ccccc2)n1 | 11.6 | – | – |
| C(=C\c1cccc(/C=C/c2ccccc2)c1)/c1ccccc1 | 19.8 | – | – |
| COc1cc(/C=C/c2cc(/C=C/c3ccc(O)c(OC)c3)nc(SC)n2)ccc1O | 67.6 | 79 | – |
| Oc1ccc(/C=C/c2cccc(/C=C/c3ccc(O)cc3)c2)cc1 | 58.4 | 102 | – |
| CN(C)c1ccc(/C=C/c2cccc(/C=C/c3ccc(N(C)C)c(O)c3)c2)cc1O | 56 | 101 | – |
| COc1nc(/C=C/c2ccc(OC)c(O)c2)cc(/C=C/c2ccc(OC)c(O)c2)n1 | 55 | 98.4 | – |
| COc1cc(/C=C/c2cc(O)cc(/C=C/c3ccc(O)c(OC)c3)c2)ccc1O | 79 | 80.9 | – |
| COc1ccc(/C=C/c2cc(/C=C/c3ccc(OC)c(O)c3)nc(SC)n2)cc1O | 75.2 | 78.8 | – |
| CN(C)c1cc(/C=C/c2cc(O)cc(/C=C/c3ccc(O)c(N(C)C)c3)c2)ccc1O | 74.2 | 66 | – |
| COc1nc(/C=C/c2ccccc2)cc(/C=C/c2ccccc2)n1 | 18.8 | – | – |
| CSc1nc(/C=C/c2ccc(N(C)C)c(O)c2)cc(/C=C/c2ccc(N(C)C)c(O)c2)n1 | 88.8 | 85.3 | IC50 [4]: 1.1 µM |

| Molecule | inhibition [7] [%] | viability at 18 h, 10 µM [8] [%] | further results |
| --- | --- | --- | --- |
| Oc1cccc(/C=C/c2cccc(/C=C/c3cccc(O)c3)c2)c1 | – | 47 | – |
| COc1nc(/C=C/c2ccc(N(C)C)c(O)c2)cc(/C=C/c2ccc(N(C)C)c(O)c2)n1 | 90.4 | 101 | viability, % of control [3]: 67.4%; IC50 [4]: 0.8 µM |
| COc1nc(/C=C/c2ccc(O)c(N(C)C)c2)cc(/C=C/c2ccc(O)c(N(C)C)c2)n1 | 74.1 | 96.6 | viability, % of control [3]: 59% |
| Oc1cccc(/C=C/c2cc(/C=C/c3cccc(O)c3)ncn2)c1 | 14.1 | 142 | – |
| COc1ccc(/C=C/c2cccc(/C=C/c3ccc(OC)c(O)c3)c2)cc1O | 67.9 | 69.5 | – |
| CN(C)c1ccc(/C=C/c2cc(O)cc(/C=C/c3ccc(N(C)C)c(O)c3)c2)cc1O | 83.3 | 64.4 | IC50 [4]: 3.3 µM |
| COc1cc(/C=C/c2cc(/C=C/c3ccc(O)c(OC)c3)ncn2)ccc1O | 79.3 | 216 | Activity (Mus musculus [1]): 13%; Activity (Mus musculus [2]): 67%; viability, % of control [3]: 103%; IC50 [4]: 3.2 µM; Time (Mus musculus [5]): 118 s; Activity (Mus musculus [6]): Active; inhibition [9]: Active |
| CN(C)c1cc(/C=C/c2cccc(/C=C/c3ccc(O)c(N(C)C)c3)c2)ccc1O | 63.9 | 95.7 | – |
| Oc1ccc(/C=C/c2cc(/C=C/c3ccc(O)cc3)ncn2)cc1 | 64.3 | 104 | – |
| H-GSNKGAIIGLC-OH | – | – | viability [10]: 56% |
| COc1nc(/C=C/c2cccc(O)c2)cc(/C=C/c2cccc(O)c2)n1 | – | 45.9 | – |
| COc1ccc(/C=C/c2cc(O)cc(/C=C/c3ccc(OC)c(O)c3)c2)cc1O | 84.5 | 73.5 | IC50 [4]: 1.6 µM |
| CSc1nc(/C=C/c2cccc(O)c2)cc(/C=C/c2cccc(O)c2)n1 | – | 43.7 | – |
| CN(C)c1cc(/C=C/c2cc(/C=C/c3ccc(O)c(N(C)C)c3)ncn2)ccc1O | 83.5 | 146 | Activity (Mus musculus [1]): inactive; Activity (Mus musculus [2]): 67%; viability, % of control [3]: 85.3%; IC50 [4]: 3.7 µM; Time (Mus musculus [5]): 118 s; Activity (Mus musculus [6]): Active; inhibition [9]: Active |
| COc1nc(/C=C/c2ccc(O)c(OC)c2)cc(/C=C/c2ccc(O)c(OC)c2)n1 | 68 | 75.2 | – |
| Oc1cccc(/C=C/c2cc(O)cc(/C=C/c3cccc(O)c3)c2)c1 | 7.1 | 59.2 | – |
| C(=C\c1cc(/C=C/c2ccccc2)ncn1)/c1ccccc1 | 47.4 | – | – |
